# Screening results from PubChem BioAssay.
# Shown are actives, neighbours in structure and some others; about 2.1% of the full set was active somewhere.
# ABCB1 inh – inhibitors of human ABCB1 transporter, ABCG2 counter-screen; CCRF-Adr cells, JC-1 efflux, flow cytometry; inhibition, % at 6.6 µM; 0.067% of 190,000 active; AID 1326; in the data active = inhibition above about 40%;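 note: 0% = vehicle and 100% = reference inhibitor; higher value means more JC-1 retained so stronger ABCB1 efflux block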
# Target sequence (P08183 whole entry, looked up): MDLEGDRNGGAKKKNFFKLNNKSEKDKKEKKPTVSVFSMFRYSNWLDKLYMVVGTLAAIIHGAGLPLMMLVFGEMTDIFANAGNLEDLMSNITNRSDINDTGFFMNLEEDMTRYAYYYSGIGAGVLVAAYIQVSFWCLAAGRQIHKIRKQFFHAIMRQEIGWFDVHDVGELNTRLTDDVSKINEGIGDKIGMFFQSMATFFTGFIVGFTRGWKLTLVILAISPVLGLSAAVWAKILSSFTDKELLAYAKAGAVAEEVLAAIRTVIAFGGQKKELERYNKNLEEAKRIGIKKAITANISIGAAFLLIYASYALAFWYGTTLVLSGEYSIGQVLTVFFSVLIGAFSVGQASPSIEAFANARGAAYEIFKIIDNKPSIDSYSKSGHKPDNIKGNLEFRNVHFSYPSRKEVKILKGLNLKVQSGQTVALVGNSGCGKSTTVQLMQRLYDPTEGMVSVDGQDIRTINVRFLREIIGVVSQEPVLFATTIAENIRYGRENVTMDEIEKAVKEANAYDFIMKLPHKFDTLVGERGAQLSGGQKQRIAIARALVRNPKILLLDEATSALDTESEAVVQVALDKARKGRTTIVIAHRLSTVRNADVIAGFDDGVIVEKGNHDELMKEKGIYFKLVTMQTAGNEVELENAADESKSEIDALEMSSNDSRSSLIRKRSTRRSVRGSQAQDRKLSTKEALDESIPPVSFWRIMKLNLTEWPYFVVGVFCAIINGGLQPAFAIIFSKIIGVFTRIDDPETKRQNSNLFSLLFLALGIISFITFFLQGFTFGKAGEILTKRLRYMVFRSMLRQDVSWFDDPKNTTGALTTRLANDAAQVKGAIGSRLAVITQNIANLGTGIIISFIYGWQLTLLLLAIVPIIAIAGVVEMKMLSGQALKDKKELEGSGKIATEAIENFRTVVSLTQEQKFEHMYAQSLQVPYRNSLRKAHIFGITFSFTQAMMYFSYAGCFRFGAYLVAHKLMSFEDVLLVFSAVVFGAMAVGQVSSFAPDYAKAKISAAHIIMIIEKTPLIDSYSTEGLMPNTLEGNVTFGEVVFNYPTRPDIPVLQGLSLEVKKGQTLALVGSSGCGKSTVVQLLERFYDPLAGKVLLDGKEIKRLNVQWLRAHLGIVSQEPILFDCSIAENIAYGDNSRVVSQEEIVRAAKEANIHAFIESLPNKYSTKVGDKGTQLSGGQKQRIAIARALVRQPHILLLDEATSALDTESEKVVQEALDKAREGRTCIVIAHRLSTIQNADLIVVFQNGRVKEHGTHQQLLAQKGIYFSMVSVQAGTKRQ
# MT stabilize HCS – microtubule stabilization, imaging screen; 0.83% of 200,000 active; AID 2205; % tubulin-high responders, % at 10 µM; HeLa tubulin immunostaining HCS, 24 h; share of cells brighter than vehicle mean+2SD;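 active = plate Z-score above 3 for both tubulin-high and condensed-nucleus cell shares, with cell loss under 80%, at 10 µM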;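 note: anti alpha tubulin signal scored within the nucleus-defined area of each cell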
# Autophagy HCS – modulators of autophagy | MEF GFP-LC3 puncta imaging; test concentration mostly 10 µM | calls only at 10 µM (by protocol) | 0.98% of 190,000 active;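 active = percentage of spot-positive cells more than 3 SD above its plate mean, without a fluorescence outlier flag or 80% toxicity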;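 note: spot-positive cell cutoff set from DMSO-treated cells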
# Arbovirus anti – antivirals against arbovirus infection; arbovirus infection cell-based antiviral screen; inhibition, % at 10 µM; 0.37% of 200,000 active; AID 1251; in the data active = inhibition above about 30%
# b-catenin transl – modulators of beta-catenin nuclear translocation | HeLa beta-catenin nuclear translocation, immunofluorescence imaging | nuclear translocation activity, % at 5 µM | 0.3% of 190,000 active | AID 1665;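 active = nuclear translocation activity above 50% at 5 µM, with a well cell count of 50 or more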;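 note: per-cell ratio of nuclear to cytoplasmic median beta-catenin stain intensity; plate controls were DMSO negative control for no effect and GSK-3 inhibitor IX positive control for full effect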
#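 Read-out: Nuclear/cytoplasmic beta-catenin signal ratio, % activation | Assay system: Human HeLa cell line | Times: 24 h compound exposure at 37°C, 5% CO2 | Signal: Fluorescence imaging of beta-catenin antibody stain plus DAPI | Dosing: 5 µM primary, 0.02–20 µM confirmation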
# ABCG2 inh – blocks JC-1 efflux by human ABCG2 transporter. IgMXP3 cells, flow cytometry. AID 1325. 0.1% of 190,000 active. inhibition, % at 6.6 µM. Q9UNQ0;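 active = inhibition above 80%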;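 note: 0% = DMSO and 100% = nicardipine control wells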
#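 Assay system – ABCG2 IgMXP3 and barcoded ABCB1 CCRF-Adr cell mix · Input – 3 million cells/mL in well · Reagent – JC-1 fluorescent substrate · Compound – single test compound dose, 6.6 µM final · Timing – 10 min exposure at 25 °C with rotation, no wash · Detection – flow cytometry of retained JC-1 fluorescence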
# The depositor's hits bear a star; i = inactive; / = no result shown; + = active, no number.
SMILES,ABCB1 inh,MT stabilize HCS,Autophagy HCS,Arbovirus anti,b-catenin transl,ABCG2 inh
CCOn1c(=O)c[n+]([O-])c2ccccc21,0,2,i,-5,-1,5
O=C1NC(=NCc2ccccc2)S/C1=C/c1ccc(O)cc1,0,5,i,-17,1,14
CCOC(=O)/C=c1\s/c(=C\c2ccccc2C)c(=O)n1CC(=O)NCc1ccc2c(c1)OCO2,1,22*,i,-11,5,18
COc1ccc(S(=O)(=O)NCCC(=O)NC2CCCCCCC2)cc1,-1,3,i,0,0,0
CCOC(=O)c1sc(NC(=O)c2noc3c2CCCC3)c(C(=O)OCC)c1C,/,4,/,1,/,/
COc1ccc(CCNC(=O)c2sc3ccccc3c2Cl)cc1OC,1,7,i,0,-1,6
CCCc1ccc(-c2cc(C(=O)N/N=C/c3ccc([N+](=O)[O-])o3)c3ccccc3n2)cc1,0,35*,i,-24,229*,-1
CCc1cc(C(=O)O)c(NC(=O)/C=C/c2ccc(OC)c(OC)c2)s1,-1,5,i,71*,-4,-4
O=C(NCc1cccs1)c1cccn2c(=O)c3sccc3nc12,18,4,i,-5,0,29
O=C(C1CCCO1)N1CCN(C(c2ccccc2)c2ccccc2)CC1 (stereo not given),2,2,i,0,/,5
CCC(NC(=S)Nc1ccccc1)C(=O)O (stereo not given),0,3,i,-4,-2,0
O=C(Nc1sc2c(c1C(=O)O)CCCCC2)c1ccccc1,0,2,i,69*,-3,0
Cc1ccc(NC(=O)CSc2nc3ccccc3c3nc4ccccc4n23)cc1,0,33*,i,-24,148*,-1
c1ccc(CCNc2ccnc3cc4ccccc4cc23)cc1,0,31*,i,-32,2,1
COc1ccc(-c2nc(N=Nc3ccc(O)cc3)n[nH]2)cc1,0,7,i,-27,1,8
COc1ccc2oc(C(=O)c3ccccc3)c(NC(=O)CN3CCN(C)CC3)c2c1,31,1,+,-24,-3,40
COc1ccc(C(C(=O)NCC2CCCO2)N(C(=O)CNC(=O)c2cccs2)c2ccc(NC(C)=O)cc2)cc1OC (stereo not given),1,2,i,12,1,4
CC(C)(O)C(=O)NNC(=S)Nc1cccc(C(F)(F)F)c1,0,1,i,2,-6,-1
Cc1cc(=O)[nH]c(SCC(=O)Nc2ccc3c(c2)OCCO3)n1,-1,3,i,1,0,-1
O=C(N/N=C/c1cccnc1)c1ccccc1OCc1cccc(Br)c1,2,3,i,0,-1,4
CCOc1ccc(C(=O)N/N=C/c2cc([N+](=O)[O-])cs2)cc1,2,3,i,1,0,18
Cc1c(C(=O)OCC(C)C)[nH]c2c1C(=O)CC(c1cccs1)C2 (stereo not given),0,13*,i,-10,295*,1
O=C(c1cc2cc([N+](=O)[O-])ccc2oc1=O)N1CCOCC1,1,2,i,-1,-1,4
CCN(CC)CCNC(=O)c1cccc(NC(=O)C(=O)c2cc(Br)ccc2NC(C)=O)c1,0,5,+,23,-1,0
O=C(Cc1cccc2ccccc12)Nc1nc2ccccc2[nH]1,1,2,i,1,6,2
SMILES,ABCB1 inh,MT stabilize HCS,Autophagy HCS,Arbovirus anti,b-catenin transl,ABCG2 inh
Cc1ccc(S(=O)(=O)Cc2ccc(C(=O)N3CCN(c4ccc(F)cc4)CC3)o2)cc1,1,24*,i,3,/,1
COC(=O)c1cc(C(=O)OC)n(Cc2ccc(F)cc2)c1C,0,2,i,-6,-1,2
Cc1[nH]c2ccccc2c1/C=C/c1nc2ccccc2c(=O)n1-c1ccc([N+](=O)[O-])cc1,-1,11,+,-25,1,-5
CCNC(=S)NNC(=O)c1ccccc1OC(F)F,0,2,i,-1,2,4
c1ccc(Cn2nnc3c(N4CCCCCC4)ncnc32)cc1,0,1,/,-12,-4,1
CCOC(=O)CSc1nc2cc(OCC)ccc2cc1C#N,0,4,i,-5,0,2
COc1cc2ccccc2cc1C(=O)NC(=S)Nc1cc(C(=O)O)ccc1C,0,5,i,42*,1,-1
COc1cccc(C(=O)Nc2cc(C(=O)NCCc3ccccc3)ccc2Cl)c1,0,3,i,-11,1,1
Cc1cccc(N=C2NC(=O)/C(=C/c3cccn3C)S2)c1,/,/,/,/,-3,/
Cc1sc2nc(SCc3ccccc3)n(Cc3ccco3)c(=O)c2c1C,1,3,i,3,0,2
CCc1ccc(CCC(=O)Nc2ccccc2C(=O)O)o1,0,3,i,38*,1,1
O=C(Nc1sc2c(c1C(=O)O)CCC2)c1ccc(F)cc1,0,2,i,42*,0,1
Cc1cccc(-c2noc(-c3ccoc3C)n2)c1,0,6,i,-3,-3,0
Cc1nc2oc(C(=O)c3ccc(Br)cc3)c(N)c2c2c1COC(C)(C)C2,0,4,+,1,0,0
OC(COC(c1ccc(Cl)cc1)c1ccc(Cl)cc1)CN1CCc2ccccc2C1 (stereo not given),10,2,i,-40,/,-1
COc1ccc(-n2c(O)c(C=Nc3ccccc3)c3ccccc3c2=O)cc1,-1,2,+,-17,/,8
COc1ccc(S(=O)(=O)Nc2cccc(-c3ccc4nncn4n3)c2)cc1F,0,30*,i,-3,3,4
O=c1c(Cl)c2oc3ccccc3nc-2c2ccccc12,2,1,+,-6,0,9
COc1ccccc1CCN=C(N)NS(=O)(=O)c1ccc(C)cc1,0,3,+,8,4,0
CN(Cc1ccccc1)C(=O)c1nc2ccccn2c1CN1CCCC1c1nccs1 (stereo not given),1,2,i,1,-2,-1
Cc1cc(C(=O)Nc2ccc(N3CCOCC3)cc2)c2ccccc2n1,0,4,i,-9,2,0
NS(=O)(=O)c1ccc(CCNC(=O)Cc2ccc(S(=O)(=O)N3CCCC3)s2)cc1,/,/,/,/,1,/
COC(=O)C/C=C/[C@@H](C)[C@@H](/C=N/OCC[C@@H]1C=C[C@H](OC(C)=O)[C@@H](COC(C)=O)O1)NS(=O)(=O)c1ccc(C)cc1,3,2,+,8,0,3
Cc1nc(NC(=O)/C=C/c2ccco2)sc1C,0,16*,i,-14,-3,4
